The RNAGym collection of RNA variant scans (doi:10.1038/s41586-018-0170-7)

B1: tRNA (parent)
chain: GUUCCGUUGGCGUAAUGGUAACGCGUCUCCCUCCUAAGGAGAAGACUGCGGGUUCGAGUCCCGUACGGAACG

Variants of: B1
Assay: yeast fitness, log relative to wild type (ln ratio); higher = fitter; tRNA-Arg(CCU), competitive growth, 37 C, 1 M NaCl
Summary of the method: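 Variants were counted by 125 bp paired-end Illumina sequencing after pools of a combinatorial tRNA-Arg(CCU) library, held on a HIS3 centromeric plasmid in BY4742 lacking the chromosomal gene, grew ~6.5 generations (~26.5 h) in SC-HIS 1M NaCl at 37 °C. Each genotype's fitness is the natural log of its generations relative to the wild type's. Generations were OD-scaled log2 output/input frequencies, inverse-variance weighted over replicates.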

In order of falling “yeast fitness (ln)” value:
1. GGUCCUUUGGCGUAAUGGUAACGCGUCUCCCUCCUAAGGAGAAGACUGCGGGUUCGAGUCCCGUAAGGAUCG [U2G G6U C66A A70U]  0.00254
2. GCUCCUUUGGCGUAAUGGUAACGCGUCUCCCUCCUAAGGAGAAGACUGCGGGUUCGAGUCCCGUACGGAACG [U2C G6U]  -0.00207
3. GCUCCUUUGGCGUAAUGGUAACGCGUCUCCCUCCUAAGGAGACGAUUGCGGGUUCGAGUCCCGUAAGGGGUG [U2C G6U A43C C46U C66A A69G A70G C71U]  -0.00753
4. GCUCCAUUGGCGUAAUGGUAACGCGUCUCCCUCCUAAGGAGAAGAUUGCGGGUUCGAGUCCCGUAUGGGGCG [U2C G6A C46U C66U A69G A70G]  -0.0132
5. ACUCCAUUGGCGUAAUGGUAACGCGUCUCCCUCCUAAGGAGAAGAUUGCGGGUUCGAGUCCCGUAUGGGUCG [G1A U2C G6A C46U C66U A69G A70U]  -0.0207
6. ACUCCUUUGGCGUAAUGGUAACGCGUCUCCCUCCUAAGGAGAAGAUUGCGGGUUCGAGUCCCGUACGGGUCG [G1A U2C G6U C46U A69G A70U]  -0.0237
7. GCUCCUUUGGCGUAAUGGUAACGCGUUUCCCUCCUAAGGAGACGACUGCGGGUUCGAGUCCCGUAAGGAGCG [U2C G6U C27U A43C C66A A70G]  -0.0266
8. GCUCCAUUGGCGUAAUGGUAACGCGUCUCCCUCCUAAGGAGAAGACUGCGGGUUCGAGUCCCGUAUGGAUCG [U2C G6A C66U A70U]  -0.0364
9. ACUCCAUUGGCGUAAUGGUAACGCGUCUCCCUCCUAAGGAGACGAUUGCGGGUUCGAGUCCCGUACGGAGCG [G1A U2C G6A A43C C46U A70G]  -0.0508
10. AUUCCAUUGGCGUAAUGGUAACGCGUCUCCCUCCUAAGGAGAAGACUGCGGGUUCGAGUCCCGUAUGGAUCG [G1A G6A C66U A70U]  -0.0527
11. ACUCCAUUGGCGUAAUGGUAACGCGUUUCCCUCCUAAGGAGAAGACUGCGGGUUCGAGUCCCGUAUGGGGUG [G1A U2C G6A C27U C66U A69G A70G C71U]  -0.0671
12. AUUCCGUUGGCGUAAUGGUAACGCGUCUCCCUCCUAAGGAGACGAUUGCGGGUUCGAGUCCCGUAAGGAUCG [G1A A43C C46U C66A A70U]  -0.082
13. GCUCCGUUGGCGUAAUGGUAACGCGUUUCCCUCCUAAGGAGAAGACUGCGGGUUCGAGUCCCGUAAGGAGCG [U2C C27U C66A A70G]  -0.105
14. GGUCCAUUGGCGUAAUGGUAACGCGUUUCCCUCCUAAGGAGACGACUGCGGGUUCGAGUCCCGUACGGAUCG [U2G G6A C27U A43C A70U]  -0.119
15. ACUCCAUUGGCGUAAUGGUAACGCGUCUCCCUCCUAAGGAGACGACUGCGGGUUCGAGUCCCGUAUGGAGCG [G1A U2C G6A A43C C66U A70G]  -0.12
16. AUUCCGUUGGCGUAAUGGUAACGCGUUUCCCUCCUAAGGAGACGACUGCGGGUUCGAGUCCCGUAAGGAUCG [G1A C27U A43C C66A A70U]  -0.136
17. GGUCCUUUGGCGUAAUGGUAACGCGUCUCCCUCCUAAGGAGAAGAUUGCGGGUUCGAGUCCCGUAUGGAGCG [U2G G6U C46U C66U A70G]  -0.137
18. GGUCCAUUGGCGUAAUGGUAACGCGUCUCCCUCCUAAGGAGAAGACUGCGGGUUCGAGUCCCGUAAGGAAUG [U2G G6A C66A C71U]  -0.139
19. GUUCCAUUGGCGUAAUGGUAACGCGUCUCCCUCCUAAGGAGAAGAUUGCGGGUUCGAGUCCCGUACGGAUUG [G6A C46U A70U C71U]  -0.15
20. GCUCCGUUGGCGUAAUGGUAACGCGUCUCCCUCCUAAGGAGAAGACUGCGGGUUCGAGUCCCGUAUGGAUUG [U2C C66U A70U C71U]  -0.152
21. AUUCCUUUGGCGUAAUGGUAACGCGUCUCCCUCCUAAGGAGAAGACUGCGGGUUCGAGUCCCGUACGGAUCG [G1A G6U A70U]  -0.156
22. GGUCCAUUGGCGUAAUGGUAACGCGUUUCCCUCCUAAGGAGACGACUGCGGGUUCGAGUCCCGUACGGGGUG [U2G G6A C27U A43C A69G A70G C71U]  -0.176
23. GCUCCGUUGGCGUAAUGGUAACGCGUUUCCCUCCUAAGGAGAAGACUGCGGGUUCGAGUCCCGUAUGGGGCG [U2C C27U C66U A69G A70G]  -0.185
24. GUUCCGUUGGCGUAAUGGUAACGCGUUUCCCUCCUAAGGAGAAGACUGCGGGUUCGAGUCCCGUAAGGGGUG [C27U C66A A69G A70G C71U]  -0.191
25. GGUCCAUUGGCGUAAUGGUAACGCGUUUCCCUCCUAAGGAGAAGAUUGCGGGUUCGAGUCCCGUAUGGGACG [U2G G6A C27U C46U C66U A69G]  -0.215
26. GGUCCUUUGGCGUAAUGGUAACGCGUCUCCCUCCUAAGGAGAAGAUUGCGGGUUCGAGUCCCGUAAGGAGUG [U2G G6U C46U C66A A70G C71U]  -0.26
27. GUUCCGUUGGCGUAAUGGUAACGCGUCUCCCUCCUAAGGAGACGAUUGCGGGUUCGAGUCCCGUACGGGUUG [A43C C46U A69G A70U C71U]  -0.273
28. AUUCCUUUGGCGUAAUGGUAACGCGUCUCCCUCCUAAGGAGAAGACUGCGGGUUCGAGUCCCGUAUGGAUUG [G1A G6U C66U A70U C71U]  -0.278
29. AGUCCAUUGGCGUAAUGGUAACGCGUCUCCCUCCUAAGGAGACGAUUGCGGGUUCGAGUCCCGUAAGGGUUG [G1A U2G G6A A43C C46U C66A A69G A70U C71U]  -0.286
30. GUUCCAUUGGCGUAAUGGUAACGCGUCUCCCUCCUAAGGAGACGACUGCGGGUUCGAGUCCCGUAUGGGUUG [G6A A43C C66U A69G A70U C71U]  -0.295
31. GUUCCUUUGGCGUAAUGGUAACGCGUCUCCCUCCUAAGGAGACGACUGCGGGUUCGAGUCCCGUACGGGGUG [G6U A43C A69G A70G C71U]  -0.327
32. AUUCCGUUGGCGUAAUGGUAACGCGUUUCCCUCCUAAGGAGAAGACUGCGGGUUCGAGUCCCGUAUGGGGUG [G1A C27U C66U A69G A70G C71U]  -0.361
33. AUUCCUUUGGCGUAAUGGUAACGCGUUUCCCUCCUAAGGAGAAGACUGCGGGUUCGAGUCCCGUAUGGAGUG [G1A G6U C27U C66U A70G C71U]  -0.38
34. AUUCCUUUGGCGUAAUGGUAACGCGUCUCCCUCCUAAGGAGACGAUUGCGGGUUCGAGUCCCGUAUGGGGCG [G1A G6U A43C C46U C66U A69G A70G]  -0.389
35. AUUCCAUUGGCGUAAUGGUAACGCGUCUCCCUCCUAAGGAGACGACUGCGGGUUCGAGUCCCGUAUGGGUUG [G1A G6A A43C C66U A69G A70U C71U]  -0.402
36. AGUCCUUUGGCGUAAUGGUAACGCGUUUCCCUCCUAAGGAGAAGACUGCGGGUUCGAGUCCCGUAAGGGUUG [G1A U2G G6U C27U C66A A69G A70U C71U]  -0.404
37. AGUCCUUUGGCGUAAUGGUAACGCGUCUCCCUCCUAAGGAGAAGAUUGCGGGUUCGAGUCCCGUAUGGGUUG [G1A U2G G6U C46U C66U A69G A70U C71U]  -0.441
38. AGUCCAUUGGCGUAAUGGUAACGCGUCUCCCUCCUAAGGAGACGACUGCGGGUUCGAGUCCCGUACGGGAUG [G1A U2G G6A A43C A69G C71U]  -0.506
